Most compounds without a hit are left out; they make up all but 2.4% or so of the library.
Ecoli rRNA inh = inhibitors of bacterial rRNA selective over humanized ribosomes | AID 720706 | E. coli WT GFP vs humanized-ribosome RFP mutants, fluorescence, 24 h; hits give low values; DMSO median 0, no signal -100 | GFP signal change (wild-type ribosome), % (concentration not given with the values) | 350,000 compounds, 1.6% hits;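 active means significant combined selectivity score with lowered wild-type GFP, culture density cut under 30%, mutant RFP and density less affected; inactive means any of these conditions unmet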
ARNT-TACC3 inh = ARNT/TACC3 interaction disruption | Q9Y6A5 | AlphaScreen His-ARNT PAS-B/GST-TACC3 binding, luminescence; TACC3 fragment carries E629A point mutation | inhibition, % at 9.99 µM | 390,000 compounds, 0.66% hits | AID 623870;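 active means mean inhibition of replicates at least 50% and at least half of replicates each reaching 50%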;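 further: 0% = complete ARNT plus TACC3 wells and 100% = ARNT alone without TACC3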
PGC1a acetyl inh = modulators of PGC1a acetylation. U2OS PGC1a acetylation, AlphaScreen anti-acetyl-lysine; with virally co-expressed GCN5 acetyltransferase. inhibition, % at 15.6 µM. 350,000 compounds, 0.17% hits. AID 651687;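 active means every replicate shows inhibition of at least 40%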;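 further: 0% = neutral control wells and 100% = positive control wells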
ERAP1 HTS inh = blocks human ERAP1 aminopeptidase activity; Q9NZ08; recombinant ERAP1, Leu-AMC fluorescence, 60 min; inhibition, % at 10.7 µM; 340,000 compounds, 0.15% hits;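 active means mean replicate inhibition of at least 30%, or all replicates individually reaching that 30% level; inactive means mean below 30% and not every replicate reaching it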;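 further: 0% = neutral control wells and 100% = L-leucinethiol positive control wells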
Casp6 inh = blocks human caspase-6 cleavage activity; purified caspase-6, Z-VEID-R110 cleavage fluorescence; inhibition, % at 12.5 µM; 350,000 compounds, 0.53% hits; AID 686996;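 active means mean inhibition across replicates at least about 35%, with every replicate also reaching that limit, limit read from the data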;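 further: 0% = median of neutral control wells and 100% = no fluorescence left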
Target sequence (P55212 24-179 limits assumed): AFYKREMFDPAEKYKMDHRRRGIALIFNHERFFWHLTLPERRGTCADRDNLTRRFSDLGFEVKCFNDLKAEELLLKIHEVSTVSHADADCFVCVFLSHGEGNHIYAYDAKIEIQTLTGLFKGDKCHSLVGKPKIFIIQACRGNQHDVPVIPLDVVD
Target sequence (P55212 194-293 limits assumed): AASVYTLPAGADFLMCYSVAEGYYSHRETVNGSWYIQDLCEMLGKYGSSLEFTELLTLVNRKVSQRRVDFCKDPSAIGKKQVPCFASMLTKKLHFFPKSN
S100A4 MyoIIA = blocks human S100A4 binding to myosin IIA peptide | P26447 | S100A4/TAMRA-MyoIIA peptide fluorescence polarization | inhibition, % at 10.7 µM | 360,000 compounds, 0.14% hits | AID 652163;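 active means mean inhibition of at least 70% across replicates, with every replicate also reaching that level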
Target sequence (P26447 whole entry, looked up): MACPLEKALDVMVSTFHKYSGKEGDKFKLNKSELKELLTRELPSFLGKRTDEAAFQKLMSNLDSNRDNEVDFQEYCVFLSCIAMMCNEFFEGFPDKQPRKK
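Compound dosing: one dose per compound; test system: human S100A4 monomer with TAMRA-labelled myosin IIA peptide; probe or stimulus: TAMRA-labelled myosin IIA heavy-chain peptide probe, 5 nM; medium: HEPES buffer with Ca2+, pH 7.2; schedule: 5 min incubation before reading; benchmarks: neutral control DMSO, positive control TFP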
An asterisk follows results filed as active; . = not tested or not shown.

SMILES | Ecoli rRNA inh | ARNT-TACC3 inh | PGC1a acetyl inh | ERAP1 HTS inh | Casp6 inh | S100A4 MyoIIA
C[C@@H]1CN([C@H](C)CO)C(=O)c2cc(NC(=O)CCCCCC(=O)Nc3ccccc3N)ccc2O[C@@H]1CN(C)Cc1ccc(C(F)(F)F)cc1 | -6 | . | 6 | -1 | -3 | -8
COc1ccc2nc(SCC(=O)NCCc3ccccc3)[nH]c2c1 | -24* | -1 | . | -2 | -1 | 2
COc1cccc(CN2[C@H](CO)[C@@H]3c4ccccc4N(C(=O)c4cccnc4)C[C@@H]32)c1 | 2 | . | 9 | 0 | -1 | 23
C[C@@H]1CN([C@H](C)CO)C(=O)c2cc(NS(=O)(=O)c3ccc(F)cc3)ccc2O[C@H]1CN(C)C | 4 | -12 | -8 | -1 | 1 | -6
CCCOc1cccc(-c2cc(-c3n[nH]c(=S)n3CC)c3ccccc3n2)c1 | -15 | 7 | -13 | 0 | 1 | -2
Cc1nn2c(NCCN3CCOCC3)c3c(nc2c1-c1ccccc1)CCCC3 | -34* | -7 | 17 | 12 | 3 | -3
CC(=O)Nc1ccc2c(c1)C(=O)N(C)[C@@H]1CC[C@H](CC(=O)NCc3ccccc3Cl)O[C@@H]1CO2 | -3 | -32 | 5 | -1 | -1 | 7
CC(C)Oc1ccc(CCc2n[nH]c(=S)n2-c2ccccc2)cc1 | -21* | 0 | 5 | -2 | . | 1
CCN(CC)S(=O)(=O)c1cccc(-c2n[nH]c(=S)n2/N=C/c2ccc(OC)cc2)c1 | . | 4 | . | . | . | .
CO[C@@H]1CN(C)C(=O)c2ccc(NC(=O)C3CCCCC3)cc2OC[C@@H](C)N(C(=O)c2ccccc2)C[C@H]1C | -5 | -2 | 9 | 2 | -3 | -2
O=C(/C=C/c1ccco1)Nc1nc(-c2ccccn2)cs1 | 4 | 65* | . | -1 | -2 | -7
Nc1nonc1-n1nnc(C(=O)N/N=C/c2ccc(O)cc2)c1COc1ccc(F)cc1 | -24* | -3 | -8 | 2 | 5 | -1
O=C(CSc1nc2ccccc2s1)N/N=C/c1ccc(C(=O)O)cc1 | 10 | -1 | . | -30 | 2 | -5
COc1ccc(OC)c(C(=O)COC(=O)c2ccc([N+](=O)[O-])o2)c1 | -20* | 2 | . | -2 | 4 | -5
COCC(=O)OC1CCn2c1nc1c2C(=O)C(C)=C(NC(C)=O)C1=O (stereo unspecified) | 19 | 20 | . | 2 | 99* | -63
FC(F)(F)c1ccnc(Sc2n[nH]c(C(F)(F)F)n2)c1 | -25* | -4 | -1 | 0 | 4 | -3
O=C(Oc1ccc[nH]c1=O)c1cc([N+](=O)[O-])cc([N+](=O)[O-])c1 | 1 | -4 | 53* | 3 | 16 | -1
C[C@@H](NC(=O)C[C@@H]1CC[C@@H](NC(=O)CN2CCOCC2)[C@@H](CO)O1)c1ccccc1 | -1 | 3 | -9 | -3 | 63* | -14
C[C@H]1CNC(=O)c2c(C(=O)Nc3ccc(CNC(=O)OC(C)(C)C)cc3)ncn21 | -25* | . | . | 3 | -3 | -3
O=C(COc1ccccc1Br)NCc1ccco1 | . | . | -5 | . | . | .
CC(Sc1nc2ccccc2n1C)C(=O)Nc1ccc(N2CCOCC2)cc1 (stereo unspecified) | -23* | 5 | 2 | -3 | -1 | 14
Cc1ncc(CO)c(/C=N/NC(=O)c2cc3c(s2)CCCC3)c1O | -29 | 62* | . | -18 | -3 | -2
Cc1ccc(NC(C)C(=O)N/N=C/c2ccc([N+](=O)[O-])s2)cc1 (stereo unspecified) | -22* | -21 | 4 | -1 | 1 | -2
COc1ccc(-c2csc(NC(=O)c3cccs3)c2C(=O)O)cc1OC | -34* | 4 | . | 8 | 0 | 2
CN(C)CCNc1ccc(CO)c2sc3ccc(O)cc3c(=O)c12 | -35 | 32 | -3 | 9 | -32 | 8
SMILES | Ecoli rRNA inh | ARNT-TACC3 inh | PGC1a acetyl inh | ERAP1 HTS inh | Casp6 inh | S100A4 MyoIIA
O=C(Nc1nnc(C2=COCCO2)o1)c1ccc(Cc2ccccc2)cc1 | -46* | 4 | 4 | -1 | 8 | -4
COc1ccc(OCC2c3cc(OC)c(OC)cc3CCN2C(=O)C(C)C)cc1 (stereo unspecified) | -24* | 4 | -16 | -3 | 1 | -3
COc1ccc(NC(=O)CN(C)C(=O)Cn2cnc3c2c(=O)n(C)c(=O)n3C)cc1 | 5 | -7 | . | 7 | -1 | -7
COc1cc(N2C(=O)C=CC2=O)c(OC)cc1Cl | 24 | 3 | -21 | 35* | 3 | -12
CCN1/C(=C/C=C/C=C/C=C/c2sc3ccccc3[n+]2CC)Sc2ccccc21 | 8 | -2 | 5 | 31* | . | -71
CCc1ccc(O)c(N=Cc2ccccc2O)c1 | 1 | 0 | -22 | 0 | 0 | -25
COc1ccc(-c2nc3ccccc3[nH]2)cc1 | -16 | 1 | 0 | 3 | 3 | -3
CCN(c1ccccc1)c1nc(=O)c2cccnc2s1 | -3 | -13 | . | 0 | 4 | -3
CC(C)NC(=O)N(C)C[C@H]1Oc2ncc(C#CC3CC3)cc2C(=O)N([C@@H](C)CO)C[C@H]1C | 6 | 10 | -6 | 1 | 2 | 2
O=C(N/N=C/c1ccccn1)c1cccc(S(=O)(=O)Nc2ccccc2Cl)c1 | -40* | 65* | -2 | 0 | 2 | 12
C[C@@H]1CN([C@H](C)CO)C(=O)c2cc(NC(=O)Cc3ccccc3)ccc2O[C@@H](C)CCCCO[C@H]1CN(C)S(=O)(=O)c1ccccc1 | -5 | -2 | -19 | 0 | -1 | 1
COc1ccc(C2Nc3ccccc3NC3=C2C(=O)CC(C)(C)C3)cc1O (stereo unspecified) | 24 | 47* | 2 | 0 | 10 | -3
C(=N\Nc1nc2ccccc2[nH]1)/c1ccc2c(c1)OCO2 | -50 | 5 | . | -1 | 1 | 8
CCO/C=C1\C(=O)N(c2ccccc2)C(=O)c2ccccc21 | . | 2 | -5 | . | . | .
CCN1CCN(C(=O)C(C)Nc2ccc(OC)cc2OC)CC1 (stereo unspecified) | 2 | 42* | . | 1 | 0 | -11
CC(C)NC(=S)NNc1ncnc2sc3c(c12)CC(C)(C)OC3 | 10 | . | 7 | 1 | -1 | -2
COc1ccc(C2=Nn3c(nnc3-c3ccco3)SC2)cc1 | . | 35 | . | . | . | .
Cc1ccc(-c2ccc(=O)n(Cc3c(F)cccc3Cl)n2)cc1 | -27* | -2 | 4 | -5 | 1 | 0
C[C@@H]1CCCCO[C@H](CN(C)S(=O)(=O)c2cn(C)cn2)[C@@H](C)CN([C@@H](C)CO)C(=O)c2cc(NC(=O)Nc3ccccc3)ccc2O1 | 0 | . | . | . | . | .
Cc1ccc(OCCOc2cccc3ccc(C)nc23)c([N+](=O)[O-])c1 | -21* | 3 | . | 0 | 2 | 2
O=C(CNC(=O)c1ccc(Cl)cc1Cl)OCc1cn2cc(Br)ccc2n1 | 0 | 4 | -6 | -2 | 1 | 74*

Assay outcomes: PubChem, Broad Institute
